Results on four compounds are retold here after ChEMBL document CHEMBL1126829, “Synthesis and relative potencies of new constrained CRF antagonists” (1993).

Where a SMILES comes first, the peptide text is derived from it. [ ]: non-standard residue; d: D form. NMeL = CN[C@@H](CC(C)C)C(=O)O; NMeA = CN[C@@H](C)C(=O)O

For assay [1], the species on record is Rattus norvegicus. The experiment in a line: Percent intrinsic activity was determined in rat pituitary cells. The class given is functional, Pituitary gland cell.
The species named for assay [2] is Rattus norvegicus. The experiment in a line: Compound was tested in vitro to antagonize CRF-induced release of ACTH by rat pituitary cells in culture. The class given is functional, Pituitary gland cell. The method, boiled down: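 Collagenase-dispersed rat anterior pituitary cells were grown in monolayer culture for 3–5 days. Cells were then incubated for 3 h with peptide at several doses against 1 nM CRF stimulation (n = 3). ACTH secreted into the medium was measured by double-antibody RIA. Relative potencies were derived from the dose-response curves.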

In the assay listed under Rattus norvegicus [1], `CCCC[C@H](NC(=O)[C@H](CCC(=O)O)NC(=O)[C@H](CC(C)C)NC(=O)[C@@H](NC(=O)[C@H](CCC(=O)O)NC(=O)[C@H](CCCN=C(N)N)NC(=O)[C@H](CC(C)C)NC(=O)[C@](C)(CC(C)C)NC(=O)[C@H](Cc1c[nH]cn1)NC(=O)[C@H](N)Cc1ccccc1)C(C)C)C(=O)N[C@@H](C)C(=O)N[C@@H](CCCN=C(N)N)C(=O)NC(C)(C)C(=O)N[C@@H](CCC(=O)O)C(=O)N[C@@H](CCC(N)=O)C(=O)N[C@@H](CC(C)C)C(=O)NC(C)(C)C(=O)N[C@@H](CCC(N)=O)C(=O)N[C@@H](CCC(N)=O)C(=O)NC(C)(C)C(=O)N[C@@H](Cc1c[nH]cn1)C(=O)N[C@@H](CO)C(=O)N[C@@H](CC(N)=O)C(=O)N[C@@H](CCCN=C(N)N)C(=O)N[C@@H](CCCCN)C(=O)N[C@@H](CC(C)C)C(=O)N[C@@H](CCCC)C(=O)N[C@@H](CCC(=O)O)C(=O)N[C@H](C(=O)N[C@H](C(N)=O)[C@@H](C)CC)[C@@H](C)CC` gave an IA of 23%.

In the assay filed under Rattus norvegicus [1], `CCCC[C@H](NC(=O)[C@H](CCC(=O)O)NC(=O)[C@H](CC(C)C)NC(=O)[C@@H](NC(=O)[C@H](CCC(=O)O)NC(=O)[C@H](CCCN=C(N)N)NC(=O)[C@](C)(CC(C)C)NC(=O)[C@H](CC(C)C)NC(=O)[C@H](Cc1c[nH]cn1)NC(=O)[C@H](N)Cc1ccccc1)C(C)C)C(=O)N[C@@H](C)C(=O)N[C@@H](CCCN=C(N)N)C(=O)NC(C)(C)C(=O)N[C@@H](CCC(=O)O)C(=O)N[C@@H](CCC(N)=O)C(=O)N[C@@H](CC(C)C)C(=O)NC(C)(C)C(=O)N[C@@H](CCC(N)=O)C(=O)N[C@@H](CCC(N)=O)C(=O)NC(C)(C)C(=O)N[C@@H](Cc1c[nH]cn1)C(=O)N[C@@H](CO)C(=O)N[C@@H](CC(N)=O)C(=O)N[C@@H](CCCN=C(N)N)C(=O)N[C@@H](CCCCN)C(=O)N[C@@H](CC(C)C)C(=O)N[C@@H](CCCC)C(=O)N[C@@H](CCC(=O)O)C(=O)N[C@H](C(=O)N[C@H](C(N)=O)[C@@H](C)CC)[C@@H](C)CC` returned an IA of 8%.

`CSCC[C@H](NC(=O)[C@H](CCC(=O)O)NC(=O)[C@H](CCCN=C(N)N)NC(=O)[C@H](CC(C)C)N(C)C(=O)[C@H](CC(C)C)NC(=O)[C@H](Cc1c[nH]cn1)NC(=O)[C@H](Cc1ccccc1)NC(=O)[C@@H](NC(=O)[C@H](CC(C)C)N(C)C(=O)[C@@H](N)CC(=O)O)[C@@H](C)O)C(=O)N[C@@H](CC(C)C)C(=O)N[C@@H](CCC(=O)O)C(=O)N[C@@H](CCSC)C(=O)N(C)[C@@H](C)C(=O)N[C@@H](CCCCN)C(=O)N[C@@H](C)C(=O)N[C@@H](CCC(=O)O)C(=O)N[C@@H](CCC(N)=O)C(=O)N(C)[C@@H](CC(C)C)C(=O)N[C@@H](C)C(=O)N[C@@H](CCC(=O)O)C(=O)N[C@@H](CCC(N)=O)C(=O)N[C@@H](C)C(=O)N(C)[C@@H](C)C(=O)N[C@@H](CC(C)C)C(=O)N[C@@H](CC(N)=O)C(=O)N[C@@H](CCCN=C(N)N)C(=O)N[C@@H](CC(C)C)C(=O)N(C)[C@@H](CC(C)C)C(=O)N[C@@H](CC(C)C)C(=O)N[C@@H](CCC(=O)O)C(=O)N[C@@H](CCC(=O)O)C(=O)N(C)[C@@H](C)C(N)=O` (H-D[NMeL]TFHL[NMeL]REMLEM[NMeA]KAEQ[NMeL]AEQA[NMeA]LNRL[NMeL]LEE[NMeA]-NH2) displayed an IA in the assay filed under Rattus norvegicus [1] of 0%. The Potency in the assay filed under Rattus norvegicus [2] worked out at 0.

H-DLTFHLLREMLEMAKAEQEAEQAALNRLLLEEA-NH2 yielded an IA in the assay filed under Rattus norvegicus [1] of 14%. The Potency in the assay listed under Rattus norvegicus [2] was found to be 0.12.
